System: not listed separately
Experiment: Inhibition of bacterial VIM-2 (unknown origin) expressed in Escherichia coli EXPRESS BL21(DE3) assessed as inhibition constant by measuring rate of substrate hydrolysis by UV-visible spectrophotometry
Design: species or system Bacteria
Conditions: not given
Procedure, shortened: (§1)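 Reporter-substrate assay with purified MBL (1–70 nM final) in 50 mM HEPES pH 7.5 at 30 °C. […] Inhibitor 0.5–1000 μM final. Ki derived from the v0/vi vs [I] slope assuming competitive inhibition, or from a Dixon plot. Ki given when inhibition >70%, otherwise % inhibition at 100 μM. Triplicate.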

Compound	Ki
O=C(O)[C@H](CCCn1c(-c2ccccc2)n[nH]c1=S)N(Cc1c[nH]cn1)Cc1cscn1	350 nM
O=C(O)[C@H](CCCn1c(-c2cccc(-c3ccccc3)c2)n[nH]c1=S)N(Cc1c[nH]cn1)Cc1c[nH]cn1	90 nM
O=C(O)[C@H](CCCn1c(-c2ccccc2)n[nH]c1=S)N(Cc1c[nH]cn1)Cc1ncc[nH]1	3300 nM
O=C(O)[C@H](CCCn1c(C2CCCCC2)n[nH]c1=S)N(Cc1c[nH]cn1)Cc1c[nH]cn1	110 nM
O=C(O)[C@H](CCCn1c(-c2ccccc2)n[nH]c1=S)N(Cc1cscn1)Cc1cscn1	2500 nM
COc1cccc(CN(Cc2cccc(OC)c2OC)[C@@H](CCCn2c(-c3ccccc3)n[nH]c2=S)C(=O)O)c1OC	760 nM
O=C(O)[C@H](CCCn1c(-c2ccccc2)n[nH]c1=S)N(Cc1ccccc1)Cc1c[nH]cn1	2100 nM

System: Bacteria
Experiment: Inhibition of bacterial IMP-1 (unknown origin) expressed in Escherichia coli EXPRESS BL21(DE3) assessed as inhibition constant by measuring rate of substrate hydrolysis at 100 uM by UV-visible spectrophotometry relative to control
Conditions: not given
Procedure, shortened: as §1

Compound	inhibition
O=C(O)[C@H](CCCn1c(-c2ccccc2)n[nH]c1=S)N(Cc1c[nH]cn1)Cc1cscn1	59%
O=C(O)[C@H](CCCn1c(-c2cccc(-c3ccccc3)c2)n[nH]c1=S)N(Cc1c[nH]cn1)Cc1c[nH]cn1	69%
O=C(O)[C@H](CCCn1c(-c2ccccc2)n[nH]c1=S)N(Cc1c[nH]cn1)Cc1ncc[nH]1	49%
O=C(O)[C@H](CCCn1c(C2CCCCC2)n[nH]c1=S)N(Cc1c[nH]cn1)Cc1c[nH]cn1	48%
O=C(O)[C@H](CCCn1c(-c2ccccc2)n[nH]c1=S)N(Cc1cscn1)Cc1cscn1	48%
COc1cccc(CN(Cc2cccc(OC)c2OC)[C@@H](CCCn2c(-c3ccccc3)n[nH]c2=S)C(=O)O)c1OC	< 30%
O=C(O)[C@H](CCCn1c(-c2ccccc2)n[nH]c1=S)N(Cc1ccccc1)Cc1c[nH]cn1	45%

System: Klebsiella pneumoniae
Experiment: Antimicrobial activity against blaVIM-4-producing multidrug-resistant Klebsiella pneumoniae VA-416/02 clinical isolate assessed as meropenem MIC at 32 ug/ml by broth microdilution method (reference value: […] ug/ml)
Format: functional
Conditions: dose 32 µg/ml
Procedure, shortened: (§2)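 Inoculum was 5×10^4 CFU/well. Each inhibitor was present at a fixed 32 μg/mL, and MICs were also taken without inhibitor.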

Compound	MIC
O=C(O)[C@H](CCCn1c(-c2ccccc2)n[nH]c1=S)N(Cc1c[nH]cn1)Cc1cscn1	0.06 µg/mL
O=C(O)[C@H](CCCn1c(-c2cccc(-c3ccccc3)c2)n[nH]c1=S)N(Cc1c[nH]cn1)Cc1c[nH]cn1	0.03 µg/mL
O=C(O)[C@H](CCCn1c(-c2ccccc2)n[nH]c1=S)N(Cc1c[nH]cn1)Cc1ncc[nH]1	0.06 µg/mL
O=C(O)[C@H](CCCn1c(C2CCCCC2)n[nH]c1=S)N(Cc1c[nH]cn1)Cc1c[nH]cn1	0.12 µg/mL
O=C(O)[C@H](CCCn1c(-c2ccccc2)n[nH]c1=S)N(Cc1cscn1)Cc1cscn1	1 µg/mL
COc1cccc(CN(Cc2cccc(OC)c2OC)[C@@H](CCCn2c(-c3ccccc3)n[nH]c2=S)C(=O)O)c1OC	4 µg/mL
O=C(O)[C@H](CCCn1c(-c2ccccc2)n[nH]c1=S)N(Cc1ccccc1)Cc1c[nH]cn1	2 µg/mL

System: not listed separately
Experiment: Inhibition of bacterial VIM-1 (unknown origin) expressed in Escherichia coli EXPRESS BL21(DE3) assessed as inhibition constant by measuring rate of substrate hydrolysis by UV-visible spectrophotometry
Design: species or system Bacteria
Conditions: not given
Procedure, shortened: as §1

Compound	Ki
O=C(O)[C@H](CCCn1c(-c2ccccc2)n[nH]c1=S)N(Cc1c[nH]cn1)Cc1cscn1	820 nM
O=C(O)[C@H](CCCn1c(-c2cccc(-c3ccccc3)c2)n[nH]c1=S)N(Cc1c[nH]cn1)Cc1c[nH]cn1	130 nM
O=C(O)[C@H](CCCn1c(-c2ccccc2)n[nH]c1=S)N(Cc1c[nH]cn1)Cc1ncc[nH]1	450 nM
O=C(O)[C@H](CCCn1c(C2CCCCC2)n[nH]c1=S)N(Cc1c[nH]cn1)Cc1c[nH]cn1	280 nM
O=C(O)[C@H](CCCn1c(-c2ccccc2)n[nH]c1=S)N(Cc1cscn1)Cc1cscn1	2400 nM
COc1cccc(CN(Cc2cccc(OC)c2OC)[C@@H](CCCn2c(-c3ccccc3)n[nH]c2=S)C(=O)O)c1OC	2000 nM
O=C(O)[C@H](CCCn1c(-c2ccccc2)n[nH]c1=S)N(Cc1ccccc1)Cc1c[nH]cn1	4100 nM

System: Klebsiella pneumoniae
Experiment: Antimicrobial activity against blaVIM-1-producing multidrug-resistant Klebsiella pneumoniae K47-25 clinical isolate assessed as meropenem MIC at 32 ug/ml by broth microdilution method (reference value: […] ug/ml)
Format: functional
Conditions: dose 32 µg/ml
Procedure, shortened: as §2

Compound	MIC
O=C(O)[C@H](CCCn1c(-c2ccccc2)n[nH]c1=S)N(Cc1c[nH]cn1)Cc1cscn1	0.12 µg/mL
O=C(O)[C@H](CCCn1c(-c2cccc(-c3ccccc3)c2)n[nH]c1=S)N(Cc1c[nH]cn1)Cc1c[nH]cn1	0.03 µg/mL
O=C(O)[C@H](CCCn1c(-c2ccccc2)n[nH]c1=S)N(Cc1c[nH]cn1)Cc1ncc[nH]1	0.06 µg/mL
O=C(O)[C@H](CCCn1c(C2CCCCC2)n[nH]c1=S)N(Cc1c[nH]cn1)Cc1c[nH]cn1	0.06 µg/mL
O=C(O)[C@H](CCCn1c(-c2ccccc2)n[nH]c1=S)N(Cc1cscn1)Cc1cscn1	1 µg/mL
COc1cccc(CN(Cc2cccc(OC)c2OC)[C@@H](CCCn2c(-c3ccccc3)n[nH]c2=S)C(=O)O)c1OC	2 µg/mL
O=C(O)[C@H](CCCn1c(-c2ccccc2)n[nH]c1=S)N(Cc1ccccc1)Cc1c[nH]cn1	2 µg/mL

System: Bacteria
Experiment: Inhibition of bacterial NDM-1 (unknown origin) expressed in Escherichia coli EXPRESS BL21(DE3) assessed as inhibition constant by measuring rate of substrate hydrolysis at 100 uM by UV-visible spectrophotometry relative to control
Conditions: not given
Procedure, shortened: as §1

Compound	inhibition
COc1cccc(CN(Cc2cccc(OC)c2OC)[C@@H](CCCn2c(-c3ccccc3)n[nH]c2=S)C(=O)O)c1OC	43%
O=C(O)[C@H](CCCn1c(-c2ccccc2)n[nH]c1=S)N(Cc1ccccc1)Cc1c[nH]cn1	60%

System: Pseudomonas aeruginosa
Experiment: Antimicrobial activity against blaVIM-2-producing multidrug-resistant Pseudomonas aeruginosa VA-182/00 clinical isolate assessed as meropenem MIC at 32 ug/ml by broth microdilution method (reference value: 128 ug/ml)
Format: functional
Conditions: dose 32 µg/ml
Procedure, shortened: as §2

Compound	MIC
O=C(O)[C@H](CCCn1c(-c2ccccc2)n[nH]c1=S)N(Cc1c[nH]cn1)Cc1cscn1	16 µg/mL
O=C(O)[C@H](CCCn1c(-c2cccc(-c3ccccc3)c2)n[nH]c1=S)N(Cc1c[nH]cn1)Cc1c[nH]cn1	8 µg/mL
O=C(O)[C@H](CCCn1c(-c2ccccc2)n[nH]c1=S)N(Cc1c[nH]cn1)Cc1ncc[nH]1	8 µg/mL
O=C(O)[C@H](CCCn1c(C2CCCCC2)n[nH]c1=S)N(Cc1c[nH]cn1)Cc1c[nH]cn1	8 µg/mL
O=C(O)[C@H](CCCn1c(-c2ccccc2)n[nH]c1=S)N(Cc1cscn1)Cc1cscn1	128 µg/mL
COc1cccc(CN(Cc2cccc(OC)c2OC)[C@@H](CCCn2c(-c3ccccc3)n[nH]c2=S)C(=O)O)c1OC	128 µg/mL
O=C(O)[C@H](CCCn1c(-c2ccccc2)n[nH]c1=S)N(Cc1ccccc1)Cc1c[nH]cn1	128 µg/mL

System: not listed separately
Experiment: Inhibition of bacterial VIM-4 (unknown origin) expressed in Escherichia coli EXPRESS BL21(DE3) assessed as inhibition constant by measuring rate of substrate hydrolysis by UV-visible spectrophotometry
Design: species or system Bacteria
Conditions: not given
Procedure, shortened: as §1

Compound	Ki
O=C(O)[C@H](CCCn1c(-c2ccccc2)n[nH]c1=S)N(Cc1c[nH]cn1)Cc1cscn1	350 nM
O=C(O)[C@H](CCCn1c(-c2cccc(-c3ccccc3)c2)n[nH]c1=S)N(Cc1c[nH]cn1)Cc1c[nH]cn1	70 nM
O=C(O)[C@H](CCCn1c(-c2ccccc2)n[nH]c1=S)N(Cc1c[nH]cn1)Cc1ncc[nH]1	350 nM
O=C(O)[C@H](CCCn1c(C2CCCCC2)n[nH]c1=S)N(Cc1c[nH]cn1)Cc1c[nH]cn1	90 nM
O=C(O)[C@H](CCCn1c(-c2ccccc2)n[nH]c1=S)N(Cc1cscn1)Cc1cscn1	2000 nM
COc1cccc(CN(Cc2cccc(OC)c2OC)[C@@H](CCCn2c(-c3ccccc3)n[nH]c2=S)C(=O)O)c1OC	360 nM
O=C(O)[C@H](CCCn1c(-c2ccccc2)n[nH]c1=S)N(Cc1ccccc1)Cc1c[nH]cn1	1000 nM

System: Escherichia coli
Experiment: Antimicrobial activity against blaNDM-1-producing multidrug-resistant Escherichia coli SI-004 clinical isolate assessed as meropenem MIC at 32 ug/ml by broth microdilution method (reference value: 64 ug/ml)
Conditions: not given

Compound	MIC
O=C(O)[C@H](CCCn1c(-c2ccccc2)n[nH]c1=S)N(Cc1c[nH]cn1)Cc1cscn1	4 µg/mL
O=C(O)[C@H](CCCn1c(-c2cccc(-c3ccccc3)c2)n[nH]c1=S)N(Cc1c[nH]cn1)Cc1c[nH]cn1	0.06 µg/mL
O=C(O)[C@H](CCCn1c(-c2ccccc2)n[nH]c1=S)N(Cc1c[nH]cn1)Cc1ncc[nH]1	0.06 µg/mL
O=C(O)[C@H](CCCn1c(C2CCCCC2)n[nH]c1=S)N(Cc1c[nH]cn1)Cc1c[nH]cn1	0.06 µg/mL
O=C(O)[C@H](CCCn1c(-c2ccccc2)n[nH]c1=S)N(Cc1cscn1)Cc1cscn1	32 µg/mL
COc1cccc(CN(Cc2cccc(OC)c2OC)[C@@H](CCCn2c(-c3ccccc3)n[nH]c2=S)C(=O)O)c1OC	64 µg/mL
O=C(O)[C@H](CCCn1c(-c2ccccc2)n[nH]c1=S)N(Cc1ccccc1)Cc1c[nH]cn1	32 µg/mL

System: not listed separately
Experiment: Inhibition of bacterial NDM-1 (unknown origin) expressed in Escherichia coli EXPRESS BL21(DE3) assessed as inhibition constant by measuring rate of substrate hydrolysis by UV-visible spectrophotometry
Design: species or system Bacteria
Conditions: not given
Procedure, shortened: as §1

Compound	Ki
O=C(O)[C@H](CCCn1c(-c2ccccc2)n[nH]c1=S)N(Cc1c[nH]cn1)Cc1cscn1	30 nM
O=C(O)[C@H](CCCn1c(-c2cccc(-c3ccccc3)c2)n[nH]c1=S)N(Cc1c[nH]cn1)Cc1c[nH]cn1	13 nM
O=C(O)[C@H](CCCn1c(-c2ccccc2)n[nH]c1=S)N(Cc1c[nH]cn1)Cc1ncc[nH]1	2700 nM
O=C(O)[C@H](CCCn1c(C2CCCCC2)n[nH]c1=S)N(Cc1c[nH]cn1)Cc1c[nH]cn1	3.5 nM
O=C(O)[C@H](CCCn1c(-c2ccccc2)n[nH]c1=S)N(Cc1cscn1)Cc1cscn1	6500 nM

From ChEMBL document CHEMBL5236609, “Optimization of 1,2,4-Triazole-3-thiones toward Broad-Spectrum Metallo-β-lactamase Inhibitors Showing Potent Synergistic Activity on VIM- and NDM-1-Producing Clinical Isolates” (J Med Chem, 2022)
